Results as given in ChEMBL document CHEMBL1122836, “Angiotensin converting enzyme inhibitors: structure-activity profile of 1-benzazepin-2-one derivatives” (J Med Chem, 1985).

How the values were obtained:
[1] = biological target: Angiotensin-converting enzyme (Homo sapiens, UniProt P12821); assay: (§1) In vitro inhibitory activity against Angiotensin I converting enzyme
[2] = test system: Rattus norvegicus; assay: Maximal changes in blood pressure recorded during the 4 day test period in spontaneous hypertensive rats, at 30 mg/kg peroral dose; type: functional; settings: route oral
Procedure, shortened: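 Spontaneously hypertensive rats dosed orally and blood pressure recorded over a 4-day test period. Readout is the maximal change in blood pressure (mm) with the oral dose noted; pressure also followed at 24 h after dosing.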

[3] = test system: Rattus norvegicus; assay: In vivo inhibitory activity against Angiotensin I pressor response in normotensive rats after peroral administration; type: functional; settings: po, read-out: ID50 (the source's name)
[4] = test system: Canis familiaris; assay: In vivo inhibitory activity against Angiotensin I pressor response in normotensive dog after peroral administration; type: functional; settings: Canis lupus familiaris, po; read-out: ID50 (the source's name)
[5] = test system: Rattus norvegicus; assay: Maximal changes in blood pressure recorded during the 4 day test period in spontaneous hypertensive rats, at 3 mg/kg peroral dose; type: functional; settings: route oral
Procedure, shortened: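 Spontaneously hypertensive rats dosed orally with test compound. Blood pressure was recorded over a 4-day test period. The value is the maximal change in blood pressure seen in that period, given in mm with the oral dose (mg/kg) in brackets.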

[6] = biological target: T1, Angiotensin-converting enzyme (Rattus norvegicus, UniProt P47820); assay: as §1
T1 sequence (P47820 whole entry): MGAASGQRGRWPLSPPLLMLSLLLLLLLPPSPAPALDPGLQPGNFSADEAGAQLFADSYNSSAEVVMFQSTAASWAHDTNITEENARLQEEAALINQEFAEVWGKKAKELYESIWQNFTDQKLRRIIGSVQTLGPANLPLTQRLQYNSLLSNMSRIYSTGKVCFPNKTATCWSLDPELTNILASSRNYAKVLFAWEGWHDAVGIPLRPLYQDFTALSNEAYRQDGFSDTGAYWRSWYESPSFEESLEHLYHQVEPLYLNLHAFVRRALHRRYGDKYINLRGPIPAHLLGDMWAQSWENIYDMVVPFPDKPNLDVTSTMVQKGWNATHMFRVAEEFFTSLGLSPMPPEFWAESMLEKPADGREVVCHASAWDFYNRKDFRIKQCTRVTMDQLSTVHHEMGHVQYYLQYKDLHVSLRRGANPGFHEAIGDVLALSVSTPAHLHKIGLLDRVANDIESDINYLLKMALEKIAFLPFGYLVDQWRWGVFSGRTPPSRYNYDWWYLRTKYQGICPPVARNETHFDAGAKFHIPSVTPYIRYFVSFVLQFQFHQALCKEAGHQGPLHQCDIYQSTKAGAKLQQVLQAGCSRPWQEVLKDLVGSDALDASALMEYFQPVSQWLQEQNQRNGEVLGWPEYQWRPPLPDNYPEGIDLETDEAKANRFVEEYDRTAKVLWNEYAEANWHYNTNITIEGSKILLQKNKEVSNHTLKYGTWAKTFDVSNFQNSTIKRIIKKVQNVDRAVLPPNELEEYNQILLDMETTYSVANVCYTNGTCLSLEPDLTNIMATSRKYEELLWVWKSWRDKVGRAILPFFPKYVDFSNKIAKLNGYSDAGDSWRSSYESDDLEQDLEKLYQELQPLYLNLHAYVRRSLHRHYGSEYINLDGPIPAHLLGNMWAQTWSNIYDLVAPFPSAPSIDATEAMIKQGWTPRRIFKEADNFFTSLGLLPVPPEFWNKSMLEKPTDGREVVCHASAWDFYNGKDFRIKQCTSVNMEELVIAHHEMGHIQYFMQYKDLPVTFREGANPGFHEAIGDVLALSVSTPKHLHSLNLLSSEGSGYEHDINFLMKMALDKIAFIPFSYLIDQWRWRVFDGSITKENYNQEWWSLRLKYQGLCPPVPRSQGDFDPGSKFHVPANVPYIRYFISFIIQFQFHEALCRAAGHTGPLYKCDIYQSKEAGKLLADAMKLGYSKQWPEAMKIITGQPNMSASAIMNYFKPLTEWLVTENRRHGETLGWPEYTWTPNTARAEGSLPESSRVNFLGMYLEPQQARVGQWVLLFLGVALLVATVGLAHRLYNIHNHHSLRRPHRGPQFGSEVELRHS

[7] = test system: Canis familiaris; assay: In vivo inhibitory activity against Angiotensin I pressor response in normotensive dog after peroral administration, ecperiment 2; type: functional; settings: Canis lupus familiaris, po; read-out: ID50 (the source's name)
[8] = test system: Rattus norvegicus; assay: Maximal changes in blood pressure recorded during the 4 day test period in spontaneous hypertensive rats, at 1 mg/kg peroral dose; type: functional; settings: route oral
[9] = test system: Canis familiaris; assay: In vivo inhibitory activity against Angiotensin I pressor response in normotensive dog after peroral administration, experiment 1; type: functional; settings: Canis lupus familiaris, po; read-out: ID50 (the source's name)
[10] = test system: Rattus norvegicus; assay: In vivo inhibitory activity against Angiotensin I pressor response in normotensive rats by peroral administration, experiment 2; type: functional; settings: po, read-out: ID50 (the source's name)

Angiotensin-converting enzyme (Homo sapiens, UniProt P12821), sequence (P12821 whole entry): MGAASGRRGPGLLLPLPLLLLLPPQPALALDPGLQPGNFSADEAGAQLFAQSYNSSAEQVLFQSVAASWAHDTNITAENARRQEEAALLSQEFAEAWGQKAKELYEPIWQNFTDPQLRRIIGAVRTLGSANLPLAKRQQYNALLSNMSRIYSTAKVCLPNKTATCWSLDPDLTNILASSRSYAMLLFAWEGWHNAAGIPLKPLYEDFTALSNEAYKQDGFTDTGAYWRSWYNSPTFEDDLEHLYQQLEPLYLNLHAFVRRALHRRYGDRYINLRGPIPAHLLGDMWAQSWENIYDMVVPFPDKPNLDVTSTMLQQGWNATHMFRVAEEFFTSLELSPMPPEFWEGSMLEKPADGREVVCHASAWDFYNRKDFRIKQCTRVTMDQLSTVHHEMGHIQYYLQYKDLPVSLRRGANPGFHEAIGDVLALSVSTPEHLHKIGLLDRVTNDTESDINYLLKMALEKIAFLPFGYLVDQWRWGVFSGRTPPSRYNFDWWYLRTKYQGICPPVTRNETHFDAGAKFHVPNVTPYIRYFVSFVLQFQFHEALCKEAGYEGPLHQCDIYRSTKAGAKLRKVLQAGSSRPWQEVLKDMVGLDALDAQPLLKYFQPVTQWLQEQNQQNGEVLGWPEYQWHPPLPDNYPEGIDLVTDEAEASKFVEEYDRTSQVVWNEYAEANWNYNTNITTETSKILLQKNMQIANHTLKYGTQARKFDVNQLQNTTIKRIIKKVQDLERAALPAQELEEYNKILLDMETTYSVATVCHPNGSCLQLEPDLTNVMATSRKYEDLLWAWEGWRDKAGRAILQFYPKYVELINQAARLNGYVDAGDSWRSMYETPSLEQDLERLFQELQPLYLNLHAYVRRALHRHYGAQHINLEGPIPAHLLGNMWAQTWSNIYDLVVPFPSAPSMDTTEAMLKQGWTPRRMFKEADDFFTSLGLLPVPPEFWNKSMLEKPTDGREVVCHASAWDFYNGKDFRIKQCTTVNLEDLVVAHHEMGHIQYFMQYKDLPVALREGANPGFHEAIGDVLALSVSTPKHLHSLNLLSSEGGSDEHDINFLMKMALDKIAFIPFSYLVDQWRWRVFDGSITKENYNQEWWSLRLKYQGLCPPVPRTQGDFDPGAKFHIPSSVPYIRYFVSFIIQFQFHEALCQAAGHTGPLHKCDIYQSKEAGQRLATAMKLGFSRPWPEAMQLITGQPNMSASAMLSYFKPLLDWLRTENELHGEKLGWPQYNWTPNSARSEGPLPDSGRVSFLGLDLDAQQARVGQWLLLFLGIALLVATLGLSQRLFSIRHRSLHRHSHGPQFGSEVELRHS

Row | IC50 [1] | Compound | also measured
1 | 4 nM | CC(C)(C)OC(=O)NCCCC[C@H](N[C@H]1CCc2ccccc2N(CC(=O)O)C1=O)C(=O)O | 
2 | 1000 nM | COC(=O)[C@H](CC(C)C)N[C@H]1CCc2ccccc2N(CC(=O)O)C1=O | 
3 | 13 nM | O=C(O)CN1C(=O)[C@@H](N[C@@H](CCCCNC(=O)OCc2ccccc2)C(=O)O)CCc2ccccc21 | 
4 | 5 nM | CCCC[C@H](N[C@H]1CCc2ccccc2N(CC(=O)O)C1=O)C(=O)O | 
5 | 2.9 nM | O=C(O)CN1C(=O)[C@@H](N[C@@H](CSCc2ccccc2)C(=O)O)CCc2ccccc21 | 
6 | 6 nM | CCC[C@H](N[C@H]1CCc2ccccc2N(CC(=O)O)C1=O)C(=O)O | 
7 | 10 nM | O=C(O)CN1C(=O)[C@@H](N[C@@H](COCc2ccccc2)C(=O)O)CCc2ccccc21 | 
8 | 15 nM | CCOC(=O)[C@H](CCCCNC(=O)OCc1ccccc1)N[C@H]1CCc2ccccc2N(CC(=O)O)C1=O | 
9 | 40 nM | CCOC(=O)[C@H](CCCCN)N[C@H]1CCc2ccccc2N(CC(=O)O)C1=O | 
10 | 45 nM | CC(C)C[C@H](N[C@H]1CCc2ccccc2N(CC(=O)O)C1=O)C(=O)O | 
11 | 8.5 nM | O=C(O)CN1C(=O)[C@@H](N[C@@H](Cc2ccccc2)C(=O)O)CCc2ccccc21 | 
12 | 13 nM | O=C(O)CN1C(=O)[C@@H](N[C@@H](Cc2c[nH]c3ccccc23)C(=O)O)CCc2ccccc21 | 
13 | 7 nM | NCCCC[C@H](N[C@H]1CCc2ccccc2N(CC(=O)O)C1=O)C(=O)O [LIBENZAPRIL] | Delta blood pressure [2]: -69 mmHg; ED50 [3]: 1.7 mg/kg; ED50 [4]: 0.07 mg/kg
14 | 6.5 nM | CSCC[C@H](N[C@H]1CCc2ccccc2N(CC(=O)O)C1=O)C(=O)O | 
15 | 540 nM | CCOC(=O)[C@H](Cc1c[nH]c2ccccc12)N[C@H]1CCc2ccccc2N(CC(=O)O)C1=O | 
16 |  | CCOC(=O)[C@H](CCc1ccccc1)N[C@H]1CCc2ccccc2N(CC(=O)O)C1=O [BENAZEPRIL] | ED50 [3]: 0.1 mg/kg; Delta blood pressure [5]: 50 mmHg; IC50 [6]: 1.7 nM
17 | 4 nM | O=C(O)CN1C(=O)[C@@H](N[C@@H](CSc2ccccc2)C(=O)O)CCc2ccccc21 | 
18 | 7 nM | O=C(O)CN1C(=O)[C@@H](N[C@@H](CSCCc2ccccc2)C(=O)O)CCc2ccccc21 | 
19 | 2600 nM | CCCC[C@H](N[C@H]1CCc2ccccc2N(CC(=O)O)C1=O)C(=O)OCC | 
20 |  | CCOC(=O)[C@H](CCc1ccccc1)N[C@@H](C)C(=O)N1CCC[C@H]1C(=O)O | ED50 [7]: 0.096 mg/kg; ED50 [3]: 0.14 mg/kg; Delta blood pressure [5]: -54 mmHg; Delta blood pressure [8]: -35 mmHg; ED50 [9]: 0.15 mg/kg; ED50 [10]: 0.28 mg/kg
